Measured values: ChEMBL document CHEMBL1137859, “Synthesis of C8-linked pyrrolo[2,1-c][1,4]benzodiazepine-benzimidazole conjugates with remarkable DNA-binding affinity” (2004)

How the values were obtained:
[1] = tested on: Calf thymus DNA; test: Thermal denaturation of calf thymus DNA at 0 h, incubation at 37 degree C; type: nucleic-acid assay; settings: Bos taurus
Method in brief: (§1)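 CT-DNA (100 μM) with ligand 20 μM (PBD/DNA molar ratio 1:5) in aqueous sodium phosphate buffer (10 mM sodium phosphate + 1 mM EDTA, pH 7.00±0.01). Incubated at 37 °C for 0 h or 18 h, then thermal helix→coil melting followed. ΔTm taken relative to DNA alone (Tm mean of 20 separate determinations). ΔTm values ±0.05–0.1 °C.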

[2] = tested on: Calf thymus DNA; test: Thermal denaturation of calf thymus DNA at 18 h, incubation at 37 degree C; type: nucleic-acid assay; settings: Bos taurus; method in brief: as §1
[3] = tested on: UACC-62; test: In vitro concentration required to produce 50% lethality against human melanoma UACC-62 cell line; type: functional; settings: read-out: LC50 (the source's name)
[4] = tested on: MDA-MB-435; test: In vitro concentration required to produce 50% lethality against human breast MDA-MB-435 cell line; type: functional; settings: read-out: LC50 (the source's name)
[5] = tested on: Malme-3M; test: In vitro concentration required to produce 50% lethality against human melanoma MALME-3M cell line; type: functional; settings: read-out: LC50 (the source's name)
[6] = tested on: SK-MEL-2; test: In vitro concentration required to produce 50% lethality against human melanoma SK-MEL-2 cell line; type: functional; settings: read-out: LC50 (the source's name)
[7] = tested on: SK-MEL-5; test: In vitro concentration required to produce 50% lethality against human melanoma SK-MEL-5 cell line; type: functional; settings: read-out: LC50 (the source's name)
[8] = tested on: MDA-MB-231; test: In vitro concentration required to produce 50% lethality against human breast MDA-MB-231/ATCC cell line; type: functional; settings: read-out: LC50 (the source's name)
[9] = tested on: EKVX; test: In vitro concentration required to produce 50% lethality against human non small cell lung EKVX cell line; type: functional; settings: read-out: LC50 (the source's name)
[10] = tested on: HOP-62; test: In vitro concentration required to produce 50% lethality against human non small cell lung HOP-62 cell line; type: functional; settings: read-out: LC50 (the source's name)
[11] = tested on: NCI-H226; test: In vitro concentration required to produce 50% lethality against human non small cell lung NCI-H226 cell line; type: functional; settings: read-out: LC50 (the source's name)
[12] = tested on: NCI-H522; test: In vitro concentration required to produce 50% lethality against human non small cell lung NCI-H522 cell line; type: functional; settings: read-out: LC50 (the source's name)
[13] = In vitro concentration required to produce 50% lethality against human CNS […] cell line; type: functional; settings: read-out: LC50 (the source's name)
[14] = tested on: SF-539; test: In vitro concentration required to produce 50% lethality against human CNS SF-539 cell line; type: functional; settings: read-out: LC50 (the source's name)
[15] = tested on: SNB-19; test: In vitro concentration required to produce 50% lethality against human CNS SNB-19 cell line; type: functional; settings: read-out: LC50 (the source's name)
[16] = tested on: KM12; test: In vitro concentration required to produce 50% lethality against human colon KM12 cell line; type: functional; settings: read-out: LC50 (the source's name)
[17] = tested on: 786-0; test: In vitro concentration required to produce 50% lethality against human renal 786-0 cell line; type: functional; settings: read-out: LC50 (the source's name)
[18] = tested on: A498; test: In vitro concentration required to produce 50% lethality against human renal A-498 cell line; type: functional; settings: read-out: LC50 (the source's name)
[19] = tested on: TK-10; test: In vitro concentration required to produce 50% lethality against human renal TK-10 cell line; type: functional; settings: read-out: LC50 (the source's name)
[20] = tested on: M14; test: In vitro concentration required to produce 50% lethality against human melanoma M14 cell line; type: functional; settings: read-out: LC50 (the source's name)
[21] = tested on: SN12C; test: In vitro concentration required to produce 50% lethality against human renal SN12C cell line; type: functional; settings: read-out: LC50 (the source's name)
[22] = tested on: BT-549; test: In vitro concentration required to produce 50% lethality against human breast BT-549 cell line; type: functional; settings: read-out: LC50 (the source's name)
[23] = tested on: PC-3; test: In vitro concentration required to produce 50% lethality against human prostate PC-3 cell line; type: functional; settings: read-out: LC50 (the source's name)
[24] = tested on: RXF 393; test: In vitro concentration required to produce 50% lethality against human renal RXF 393 cell line; type: functional; settings: read-out: LC50 (the source's name)
[25] = tested on: IGROV-1; test: In vitro concentration required to produce 50% lethality against human ovarian IGROVI cell line; type: functional; settings: read-out: LC50 (the source's name)
[26] = tested on: OVCAR-3; test: In vitro concentration required to produce 50% lethality against human ovarian OVCAR-3 cell line; type: functional; settings: read-out: LC50 (the source's name)
[27] = tested on: OVCAR-5; test: In vitro concentration required to produce 50% lethality against human ovarian OVCAR-5 cell line; type: functional; settings: read-out: LC50 (the source's name)
[28] = In vitro concentration required to produce 50% lethality against human prostate DU-145 cell line; type: functional; settings: read-out: LC50 (the source's name)
[29] = tested on: T47D; test: In vitro concentration required to produce 50% lethality against human breast T47D cell line; type: functional; settings: read-out: LC50 (the source's name)
[30] = tested on: OVCAR-8; test: In vitro concentration required to produce 50% lethality against human ovarian OVCAR-8 cell line; type: functional; settings: read-out: LC50 (the source's name)

COc1cc2c(cc1OCCCOc1ccc(-c3nc4ccccc4[nH]3)cc1)N=C[C@@H]1CCCN1C2=O showed a ΔTm [1] of 11 °C and a ΔTm [2] of 11.4 °C.
Work on COc1cc2c(cc1OCCCCOc1ccc(-c3nc4cc(N5CCN(C)CC5)ccc4[nH]3)cc1)N=C[C@@H]1CCCN1C2=O yielded a ΔTm [1] of 15.5 °C and a ΔTm [2] of 15.5 °C.
In the case of COc1cc2c(cc1OCCCCCOc1ccc(-c3nc4ccccc4[nH]3)cc1)N=C[C@@H]1CCCN1C2=O, the ΔTm [1] is reported as 10.3 °C and the ΔTm [2] is reported as 11 °C.
Work on COc1cc2c(cc1OCCCCOc1ccc(-c3nc4ccccc4[nH]3)cc1)N=C[C@@H]1CCCN1C2=O yielded a ΔTm [1] of 3.8 °C and a ΔTm [2] of 4 °C.
For COc1cc2c(cc1OCCCOc1ccc(-c3nc4ccc(N5CCN(C)CC5)cc4[nH]3)cc1)N=C[C@@H]1CCCN1C2=O, the ΔTm [1] was 16.6 °C, the ΔTm [2] was 22.5 °C and the CC50 [3] was 0.01 µM. The CC50 [4] was 0.01 µM, the CC50 [5] was 34.4 µM and the CC50 [6] was 0.01 µM. For the same molecule, the CC50 [7] was 0.01 µM, the CC50 [8] was 13.5 µM and the CC50 [9] was 25.2 µM. The CC50 [10] was 17.4 µM, the CC50 [11] was 23.5 µM and the CC50 [12] was 0.01 µM. For the same molecule, the CC50 [13] was 27.8 µM, the CC50 [14] was 0.01 µM and the CC50 [15] was 47.5 µM. The CC50 [16] was 45.2 µM, the CC50 [17] was 31.2 µM and the CC50 [18] was 0.01 µM. The CC50 [19] was 39.7 µM, the CC50 [20] was 0.01 µM and the CC50 [21] was 18.7 µM. The CC50 [22] was 12.6 µM, the CC50 [23] was 16.4 µM and the CC50 [24] was 0.01 µM. The CC50 [25] was 45.3 µM, the CC50 [26] was 34.6 µM and the CC50 [27] was 33.9 µM. For the same molecule, the CC50 [28] was 33.7 µM, the CC50 [29] was 42.1 µM and the CC50 [30] was 21 µM.
With CN1CCN(c2ccc3[nH]c(-c4ccc(O)cc4)nc3c2)CC1 the ΔTm [1] was 2.9 °C and the ΔTm [2] was 2.9 °C.
COc1cc2c(cc1OCCCCCOc1ccc(-c3nc4cc(N5CCN(C)CC5)ccc4[nH]3)cc1)N=C[C@@H]1CCCN1C2=O gave a ΔTm [1] of 22.4 °C and a ΔTm [2] of 22.6 °C.
COc1cc2c(cc1O)N=C[C@H]1CCCN1C2=O gave a ΔTm [1] of 0.3 °C.
